From PubChem
DDE Tn6 FP inh = inhibitors of Tn6 peptide binding to fibrin DD(E), primary screen, biochemical, fluorescence polarization, human fibrin, Tn6 probe; Fibrin DD(E) TRITC-Tn6 fluorescence polarization displacement; inhibition, % at 8.3 µM; actives 0.21% (n = 370,000); Fibrinogen beta chain (Homo sapiens), P02675;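 active means inhibition above a per-campaign cutoff: mean of compounds within control limits plus 3 SD, cut at about 15% in these data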;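 further: 0% = median of all compound wells on the plate and 100% = blocking peptide control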
Target sequence (P02675 whole entry, looked up): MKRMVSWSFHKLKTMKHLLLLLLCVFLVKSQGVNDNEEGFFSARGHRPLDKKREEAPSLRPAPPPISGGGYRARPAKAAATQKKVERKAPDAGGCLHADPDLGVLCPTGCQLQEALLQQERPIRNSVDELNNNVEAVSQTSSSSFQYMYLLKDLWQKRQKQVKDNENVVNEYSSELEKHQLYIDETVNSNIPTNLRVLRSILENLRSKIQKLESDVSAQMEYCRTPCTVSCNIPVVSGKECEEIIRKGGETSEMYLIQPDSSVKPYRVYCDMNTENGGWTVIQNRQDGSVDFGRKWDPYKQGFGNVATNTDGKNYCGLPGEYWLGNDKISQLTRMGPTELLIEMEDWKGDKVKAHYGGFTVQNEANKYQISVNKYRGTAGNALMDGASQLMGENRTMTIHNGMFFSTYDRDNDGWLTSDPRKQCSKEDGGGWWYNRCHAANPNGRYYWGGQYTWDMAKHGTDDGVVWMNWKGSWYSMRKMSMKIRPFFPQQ
CRFBP-R2 block = antagonists of CRF-BP/CRF-R2 complex, primary screen, cell-based, HEK293, calcium dye fluorescence, uHTS; CRF-induced calcium fluorescence; inhibition, % at 11.8 µM; actives 0.59% (n = 350,000);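 active means inhibition of the ligand-induced calcium signal above about 50% at the single tested concentration, limit read from the data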
CRFBP-R2 agonist = agonists of CRF-BP/CRF-R2 complex, primary screen, cell-based, HEK293, calcium dye fluorescence, uHTS; CRF-binding protein / CRF receptor 2 complex (human); calcium dye fluorescence (FLIPR); percent of saturating CRF peptide response; activation, % at 13.2 µM; actives 0.46% (n = 350,000);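 active means activation of at least 50%, plus an integration ratio under a set limit after plate pattern correction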;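 further: plate controls were neutral control wells without compound for no effect and CRF at EC100 for full effect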
Tn7 DDE FP = inhibitors of Tn7 peptide binding to fibrin DD(E), primary screen, biochemical, fluorescence polarization, human fibrin, Tn7 probe; inhibition, % at 8.3 µM; FP displacement of FITC-Tn7 peptide from fibrin DD(E); 0% = median of compound wells per plate; Fibrinogen beta chain (Homo sapiens), P02675; actives 0.13% (n = 370,000);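 active means inhibition above the mean of compounds falling within the control limits plus 3 SD of them, cut at about 14% in these data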;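 further: 0% = plate median of compound wells and 100% = 10 µM Aha-Tn7 peptide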
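system = human fibrin DD(E) protein | quantity = DD(E) 2 µM final | medium = Tris/NaCl/CaCl2 buffer, pH 7.8 | also added = labelled Tn7 tracer, 0.1 µM | compound dosing = single point at 8.3 µM | timing = compound with protein 10 min, then 3 h after probe, room temperature | signal = FP measurement | benchmarks = Aha-Tn7 high control | repeats = one replicate per compound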
* = called active by the depositor; x = no result shown. An excerpt weighted towards active compounds, which were near 1.3% of everything screened.

SMILES	DDE Tn6 FP inh	CRFBP-R2 block	CRFBP-R2 agonist	Tn7 DDE FP
COc1cc(C=O)ccc1Oc1cnccn1	2	56*	0	-2
CN(C(=O)c1cccc(NC(=O)Cc2cccc(NC(=O)C3CCN(C(=O)C4CCC4)CC3)c2)c1)C1CC1	0	-11	-2	-8
CCCC(=O)N1CCC[C@]2(CC[C@@H](CCC#N)O2)C1	-1	x	x	3
COC(=O)Cc1cc(=O)oc2cc(OC)ccc12	1	-8	1	-6
CN(C)C1CN(Cc2cn(Cc3cccc(Cl)c3)nn2)S(=O)(=O)C1 (stereo not given)	8	x	x	-4
C=CC(=O)Oc1ccc(N2Cc3ccccc3C2=O)cc1	x	97*	2	x
CN(C)c1cccc(C(=O)OCC(=O)Nc2ccccc2-c2ccccc2)c1	-3	8	1	2
CC(C)OC(=O)c1ccccc1C(=O)c1ccc(N)c([N+](=O)[O-])c1	-4	56*	2	-12
Cc1cccc(N2C(=O)c3cccc4c(N(C)CCO)ccc(c34)C2=O)c1	x	-216	191*	x
C(=C\c1ccccc1)/CSc1nnc(-c2ccncc2)n1Cc1ccco1	1	39	-2	0
COc1ccc(C2=NN(C)C(=NCc3ccccc3)SC2)cc1	0	62*	-3	5
N#C/C(=C/c1ccc(N2CCCCC2)o1)C(=O)Nc1ccc(Cl)cc1	4	-117	155*	-7
COc1ccccc1C(=O)N/N=C/c1ccc2c(c1)OCO2	2	9	-1	-2
CC1(c2ccc(OC(F)F)cc2)NC(=O)N(CC(=O)Nc2ccc(OC(F)F)cc2)C1=O (stereo not given)	3	-39	47	1
CC(C)(C)N1Cc2nnn(Cc3ccccc3)c2-c2cc(N3CCCCC3)ccc2S1(=O)=O	-1	x	x	4
CCOC(=O)[C@@]12CCCC3=C1N(CCC3)C(=O)[C@H]2CC(=O)NCCc1ccccc1OC	4	x	x	0
Cc1cc(C)cc(OCCCC(=O)O)c1	-2	13	-2	-2
CCCC[C@H](C(=O)N(C)c1ccccc1)[C@@H](O)c1ccc(C(C)=O)cc1	4	x	x	-5
CN(C)[C@@H]1CCN(c2ccc3c(c2)O[C@H]2CCN(C2)S3(=O)=O)C1	4	x	x	-1
C(=C\c1ccccc1)/CSc1nnc(-c2ccccc2)n1Cc1ccco1	-4	62*	-4	3
COC(=O)[C@]12C[C@H](CC(=O)NCc3cccs3)C(=O)N(Cc3cccc4ccccc34)C1=C[C@H](COCc1ccccc1)O[C@@H]2C	1	x	x	-1
COc1cccc(N(C)C(=O)[C@@H](C2CC2)[C@@H](O)c2ccc(C(C)=O)cc2)c1	11	x	x	4
Cc1ccc(C(CC(=O)NCc2ccco2)c2ccc(OC(C)C)cc2)cc1 (stereo not given)	-3	51*	3	5
COc1ccccc1N/C=C/c1onc(C)c1[N+](=O)[O-]	9	-68	89*	6
CCn1ccnc1CNC(=O)C1CCC(=O)N(Cc2ccccc2F)C1 (stereo not given)	-9	10	-1	10
SMILES	DDE Tn6 FP inh	CRFBP-R2 block	CRFBP-R2 agonist	Tn7 DDE FP
Cc1noc(C)c1COC(=O)Cc1ccc(Cl)c(Cl)c1	2	62*	-2	0
COc1ccccc1C(=O)NCCC(=O)N1CCN(c2ccccc2O)CC1	-7	71*	0	1
O=C(O)CCCCCN1C(=O)/C(=C\c2ccc(-c3ccc(Cl)cc3)o2)SC1=S	2	-82	114*	-4
COc1cc(OC)c(OC)cc1/C=C1/Cc2ccccc2C1=O	1	-23	51*	0
CCN(C(=O)[C@@H](C)[C@@H](O)c1ccc(C(C)=O)cc1)c1ccccc1	-2	x	x	0
COc1ccc(NC(=O)CN(C)C(=O)CSc2ccc3c(c2)OCCO3)cc1	5	-131	181*	7
